{"source": "ChEMBL document CHEMBL4145607", "about": "“Tamarixetin Exhibits Anti-inflammatory Activity and Prevents Bacterial Sepsis by Increasing IL-10 Production” (J Nat Prod, 2018)", "tested_on": "Mus musculus", "assay": "Antiinflammatory activity in Balb/c mouse model of LPS-induced endotoxemia assessed as reduction in infiltration of immune cells at 1 mg/kg, ip pretreated for 1 hr followed by LPS-challenge measured after 12 hrs by hematoxylin and eosin staining based microscopic analysis", "assay_type": "functional, organism-based", "procedure,_shortened": "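Dosing was 1 mg·kg−1 i.p. 1 h before LPS 10 mg·kg−1 i.p. in BALB/c mice. At 12 h lungs were perfused and formalin-fixed, then paraffin-embedded. 5 μm sections were H&E-stained and imaged by microscope. Representative of three independent experiments.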", "note": "The source made the active and inactive calls. No cut-off for these calls is given here.", "data": [{"smiles": "COc1ccc(-c2oc3cc(O)cc(O)c3c(=O)c2O)cc1O", "note": "[TAMARIXETIN]", "values": [{"measurement": "Activity", "result": "Active"}]}]}
